Reference: ChEMBL document CHEMBL1153932, “Hybrid alpha-bromoacryloylamido chalcones. Design, synthesis and biological evaluation” (Bioorg Med Chem Lett, 2009)
The source made the active and inactive calls. No cut-off for these calls is given here.

Legend:
K562 [1] = assay: Cell cycle arrest in human K562 cells assessed as accumulation at S phase at IC75 after 72 hrs using propidium iodide staining by flow cytometry; format: functional
Method in brief: (§1)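 K562 cells were cultured 72 h with or without compound, then stained with propidium iodide and analysed by flow cytometry. The proportions of cells in sub-G1, G0–G1, S and G2-M were read from DNA histograms and compared with untreated controls.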

K562 [2] = assay: Cell cycle arrest in human K562 cells assessed as accumulation at subG1 phase at IC75 after 72 hrs using propidium iodide staining by flow cytometry; format: functional; method in brief: as §1
[3] = Inhibition of bovine brain tubulin polymerization; design: species or system Bos taurus
K562 [4] = assay: Antiproliferative activity against human K562 cells after 48 hrs by Coulter counting analysis; format: functional, cell-based; details: K562, 48 h
FM3A = assay: Antiproliferative activity against mouse FM3A cells after 48 hrs by Coulter counting analysis; format: functional, cell-based
MOLT-4 = assay: Antiproliferative activity against human MOLT4 cells after 48 hrs by Coulter counting analysis; format: functional, cell-based; details: MOLT-4, 48 h
[5] = Solubility of the compound; format: physicochemical
K562 [6] = assay: Cell cycle arrest in human K562 cells assessed as accumulation at G0-G1 phase at IC75 after 72 hrs using propidium iodide staining by flow cytometry; format: functional; method in brief: as §1
K562 [7] = assay: Cell cycle arrest in human K562 cells assessed as accumulation at G2-M phase at IC75 after 72 hrs using propidium iodide staining by flow cytometry; format: functional; method in brief: as §1
L1210 = assay: Antiproliferative activity against mouse L1210 cells after 48 hrs by Coulter counting analysis; format: functional, cell-based; details: L1210, 48 h
HeLa = assay: Antiproliferative activity against human HeLa cells after 48 hrs by Coulter counting analysis; format: functional, cell-based
CCRF-CEM = assay: Antiproliferative activity against human CEM cells after 48 hrs by Coulter counting analysis; format: cell-based
K562 [8] = assay: Induction of apoptosis in human K562 cells assessed as phosphatidylserine externalization up to 3 uM after 24 hrs using annexin-V-FITC staining by flow cytometry; format: functional, cell-based
K562 [9] = assay: Induction of apoptosis in human K562 cells assessed as phosphatidylserine externalization up to 3 uM after 48 hrs using annexin-V-FITC staining by flow cytometry; format: functional, cell-based
K562 [10] = assay: Induction of apoptosis in human K562 cells assessed as phosphatidylserine externalization at 0.2 uM after 3 days using annexin-V-FITC staining by flow cytometry; format: functional, cell-based
K562 [11] = assay: Induction of apoptosis in human K562 cells assessed as caspase 3 activation at 1.25 uM after 48 hrs by flow cytometry; format: functional, cell-based
Method in brief: (§2)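 K562 cells were treated with compound for 24 h and 48 h, then harvested. Cells were stained with a FITC-conjugated monoclonal antibody against the active fragment of human caspase-3 and analysed by flow cytometry against untreated controls.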

K562 [12] = assay: Induction of apoptosis in human K562 cells assessed as caspase 3 activation at 0.6 uM after 24 hrs by flow cytometry; format: functional, cell-based; method in brief: as §2
K562 [13] = assay: Induction of apoptosis in human K562 cells assessed as caspase 3 activation at 1.25 uM after 24 hrs by flow cytometry; format: functional, cell-based; method in brief: as §2
K562 [14] = assay: Induction of apoptosis in human K562 cells assessed as increase in mitochondrial mass at […] after 48 hrs using 10-N-nonyl acridine orange staining by flow cytometry; format: functional, cell-based
K562 [15] = assay: Induction of apoptosis in human K562 cells assessed as caspase 3 activation at 0.6 uM after 48 hrs by flow cytometry; format: functional, cell-based; method in brief: as §2
Bos taurus = organism: Bos taurus; assay: Displacement of [3H]colchicine from bovine brain tubulin at 50 uM

Structure (SMILES)	IC50 [3] [nM]	IC50 (MOLT-4) [nM]	solubility [5]	IC50 (L1210) [nM]	IC50 (HeLa) [nM]	IC50 (CCRF-CEM) [nM]	Activity (K562 [1]) [%]	Activity (K562 [2]) [%]	IC75 (K562 [4]) [nM]	IC50 (FM3A) [nM]	Activity (K562 [6]) [%]	Activity (K562 [7]) [%]	further results
C=C(Br)C(=O)Nc1ccc(/C=C/C(=O)c2ccc(Br)cc2)cc1	> 40000	680	Insoluble	620	1000	990	27.5	20.4	840	1100	35.9	16.2	
C=C(Br)C(=O)Nc1ccc(C(=O)/C=C/c2ccc(N(C)C)cc2)cc1		1300		1900	610	1500				2800			Activity (K562 [8]): Active; Activity (K562 [9]): Active
C=C(Br)C(=O)Nc1ccc(C(=O)/C=C/c2ccc(OC)c(OC)c2OC)cc1	> 40000	680	Insoluble	630	510	840	14.9	57.8	710	530	13.7	13.6	IC50 (K562 [4]): 200 nM; Activity (K562 [10]): Active
C=C(Br)C(=O)Nc1ccc(/C=C/C(=O)c2ccc(OCC)cc2)cc1	> 40000	610	Insoluble	240	750	750	19.6	52.3	850	680	16.5	11.6	Activity (K562 [11]): Active; Activity (K562 [12]): Active; Activity (K562 [13]): Active; Activity (K562 [14]): Active; Activity (K562 [15]): Active
C=C(Br)C(=O)Nc1ccc(/C=C/C(=O)c2cccs2)cc1	> 40000	550	Insoluble	250	340	730	23.2	42.8	820	520	17	17	

The next lines start with results.

IC50 [3] [nM]	IC50 (MOLT-4) [nM]	solubility [5]	IC50 (L1210) [nM]	IC50 (HeLa) [nM]	IC50 (CCRF-CEM) [nM]	Structure (SMILES)	Activity (K562 [1]) [%]	Activity (K562 [2]) [%]	IC75 (K562 [4]) [nM]	IC50 (FM3A) [nM]	Activity (K562 [6]) [%]	Activity (K562 [7]) [%]	further results
> 40000	500	Insoluble	880	960	1500	C=C(Br)C(=O)Nc1ccc(C(=O)/C=C/c2ccccc2)cc1	16.4	47.6	2770	690	23	13	
> 40000	490	Insoluble	1100	380	710	C=C(Br)C(=O)Nc1ccc(C(=O)/C=C/c2cccc(OC)c2OC)cc1	15.2	48.4	640	550	22.3	14.1	
> 40000	610	Insoluble	900	310	1100	C=C(Br)C(=O)Nc1ccc(C(=O)/C=C/c2ccc(OC)cc2)cc1	11.6	68.2	1140	1000	11	9.2	
8300	240	Insoluble	1700	1300	580	C=C(Br)C(=O)Nc1ccc(C(=O)/C=C/c2ccccc2OC)cc1	6.3	83.4	2940	370	6.4	3.9	inhibition (Bos taurus): 37%
